Measurements taken from ChEMBL document CHEMBL4689842, “EUbOPEN Chemogenomics Library wave 1” (2021).

Assays:
Type in all cases: toxicity, cell-based
[1] = system: U2OS; assay: Incucyte cell viability with U2OS; details: human, 10 µM, compound concentration 10 uM; note: filed as whole numbers so only -1 and 0 and 1 occur
[2] = system: U2OS; assay: Multiplex assay against U2OS; details: human
Summary of the method: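 Hoechst33342, BioTracker Green Microtubule Cytoskeleton Dye, MitoTracker Red and Annexin V Alexa Fluor 680 were added to live cells at seeding, and imaging on a CQ1 microscope at 37°C and 5% CO2 followed compound addition. Gating by CellPathfinder machine learning separated cells into Hoechst high-intensity objects or normal cells, then normal cells into healthy, pyknosed or fragmented nuclei, then pyknosed cells into mitotic or apoptotic. Per cents of healthy-nucleus cells are reported for the tubulin, mitochondrial-mass and membrane-permeability phenotypes.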

[3] = system: Fibroblast; assay: Incucyte cell viability with human fibroblast; details: 10 µM, compound concentration 10 uM; note: filed as whole numbers so only -1 and 0 and 1 occur
[4] = system: HEK-293T; assay: Incucyte cell viability with HEK293T; details: human, 10 µM, compound concentration 10 uM; note: filed as whole numbers so only -1 and 0 and 1 occur
[5] = 0 h, replicate number 1, timepoint 0 hours
[6] = 6 h, replicate number 1, timepoint 6 hours
[7] = 6 h, replicate number 2, timepoint 6 hours
[8] = 12 h, replicate number 1, timepoint 12 hours
[9] = 18 h, replicate number 1, timepoint 18 hours
[10] = 18 h, replicate number 2, timepoint 18 hours
[11] = 24 h, replicate number 1, timepoint 24 hours
[12] = 12 h, 1 µM, compound concentration 1 uM, replicate 1
[13] = 12 h, 1 µM, compound concentration 1 uM, replicate 2
[14] = 12 h, 10 µM, compound concentration 10 uM, replicate 1
[15] = 12 h, 10 µM, compound concentration 10 uM, replicate 2
[16] = 24 h, 1 µM, compound concentration 1 uM, replicate 1
[17] = 24 h, 1 µM, compound concentration 1 uM, replicate 2
[18] = 24 h, 10 µM, compound concentration 10 uM, replicate 1
[19] = 24 h, 10 µM, compound concentration 10 uM, replicate 2
[20] = 48 h, 1 µM, compound concentration 1 uM, replicate 1
[21] = 48 h, 1 µM, compound concentration 1 uM, replicate 2
[22] = 48 h, 10 µM, compound concentration 10 uM, replicate 1
[23] = 48 h, 10 µM, compound concentration 10 uM, replicate 2

## Cc1cc2c(cc1N1C(=O)c3cccc4c(CCCO)ccc(c34)C1=O)n(C)c(=O)n2C
[1]; [5]
  Growth Rate: 0
[1]; [6]
  Growth Rate: 0
[1]; [7]
  Growth Rate: 1
[1]; [8]
  Growth Rate: 0
[1]; [9]
  Growth Rate: 0
[1]; [10]
  Growth Rate: 1
[1]; [11]
  Growth Rate: 0
[2]; [12]
  Population Apoptotic (%): 50%
  Population Fragmented Nuclei (%): 11%
  Population Healthy Nuclei (%): 82%
  Population Hoechst High Intensity Objects (%): 6%
  Population Membrane Permeable-Phenotype (%): 4%
  Population Mitochondria Different-Phenotype (%): 7%
  Population Mitotic Cells (%): 50%
  Population Normal (%): 93%
  Population Pyknosed Nuclei (%): 5%
  Population Tubulin-Different-Phenotype (%): 6%
  Total Cell Count: 179
[2]; [13]
  Population Apoptotic (%): 0%
  Population Fragmented Nuclei (%): 6%
  Population Healthy Nuclei (%): 90%
  Population Hoechst High Intensity Objects (%): 8%
  Population Membrane Permeable-Phenotype (%): 1%
  Population Mitochondria Different-Phenotype (%): 22%
  Population Mitotic Cells (%): 100%
  Population Normal (%): 91%
  Population Pyknosed Nuclei (%): 3%
  Population Tubulin-Different-Phenotype (%): 24%
  Total Cell Count: 104
[2]; [14]
  Population Apoptotic (%): 54%
  Population Fragmented Nuclei (%): 11%
  Population Healthy Nuclei (%): 72%
  Population Hoechst High Intensity Objects (%): 6%
  Population Membrane Permeable-Phenotype (%): 16%
  Population Mitochondria Different-Phenotype (%): 44%
  Population Mitotic Cells (%): 45%
  Population Normal (%): 93%
  Population Pyknosed Nuclei (%): 15%
  Population Tubulin-Different-Phenotype (%): 68%
  Total Cell Count: 166
[2]; [15]
  Population Apoptotic (%): 37%
  Population Fragmented Nuclei (%): 20%
  Population Healthy Nuclei (%): 63%
  Population Hoechst High Intensity Objects (%): 9%
  Population Membrane Permeable-Phenotype (%): 29%
  Population Mitochondria Different-Phenotype (%): 77%
  Population Mitotic Cells (%): 62%
  Population Normal (%): 90%
  Population Pyknosed Nuclei (%): 16%
  Population Tubulin-Different-Phenotype (%): 96%
  Total Cell Count: 54
[2]; [16]
  Population Apoptotic (%): 38%
  Population Fragmented Nuclei (%): 11%
  Population Healthy Nuclei (%): 80%
  Population Hoechst High Intensity Objects (%): 3%
  Population Membrane Permeable-Phenotype (%): 5%
  Population Mitochondria Different-Phenotype (%): 18%
  Population Mitotic Cells (%): 61%
  Population Normal (%): 96%
  Population Pyknosed Nuclei (%): 7%
  Population Tubulin-Different-Phenotype (%): 10%
  Total Cell Count: 176
[2]; [17]
  Population Apoptotic (%): 40%
  Population Fragmented Nuclei (%): 7%
  Population Healthy Nuclei (%): 87%
  Population Membrane Permeable-Phenotype (%): 0%
  Population Mitochondria Different-Phenotype (%): 27%
  Population Mitotic Cells (%): 60%
  Population Pyknosed Nuclei (%): 5%
  Population Tubulin-Different-Phenotype (%): 17%
  Total Cell Count: 96
[2]; [18]
  Population Apoptotic (%): 59%
  Population Fragmented Nuclei (%): 15%
  Population Healthy Nuclei (%): 70%
  Population Hoechst High Intensity Objects (%): 3%
  Population Membrane Permeable-Phenotype (%): 5%
  Population Mitochondria Different-Phenotype (%): 35%
  Population Mitotic Cells (%): 40%
  Population Normal (%): 96%
  Population Pyknosed Nuclei (%): 14%
  Population Tubulin-Different-Phenotype (%): 38%
  Total Cell Count: 159
[2]; [19]
  Population Apoptotic (%): 80%
  Population Fragmented Nuclei (%): 18%
  Population Healthy Nuclei (%): 62%
  Population Hoechst High Intensity Objects (%): 11%
  Population Membrane Permeable-Phenotype (%): 41%
  Population Mitochondria Different-Phenotype (%): 76%
  Population Mitotic Cells (%): 20%
  Population Normal (%): 88%
  Population Pyknosed Nuclei (%): 18%
  Population Tubulin-Different-Phenotype (%): 76%
  Total Cell Count: 61
[2]; [20]
  Population Apoptotic (%): 65%
  Population Fragmented Nuclei (%): 16%
  Population Healthy Nuclei (%): 72%
  Population Hoechst High Intensity Objects (%): 3%
  Population Membrane Permeable-Phenotype (%): 4%
  Population Mitochondria Different-Phenotype (%): 43%
  Population Mitotic Cells (%): 35%
  Population Normal (%): 96%
  Population Pyknosed Nuclei (%): 11%
  Population Tubulin-Different-Phenotype (%): 16%
  Total Cell Count: 187
[2]; [21]
  Population Apoptotic (%): 66%
  Population Fragmented Nuclei (%): 6%
  Population Healthy Nuclei (%): 90%
  Population Hoechst High Intensity Objects (%): 10%
  Population Membrane Permeable-Phenotype (%): 9%
  Population Mitochondria Different-Phenotype (%): 49%
  Population Mitotic Cells (%): 33%
  Population Normal (%): 89%
  Population Pyknosed Nuclei (%): 3%
  Population Tubulin-Different-Phenotype (%): 28%
  Total Cell Count: 103
[2]; [22]
  Population Apoptotic (%): 79%
  Population Fragmented Nuclei (%): 20%
  Population Healthy Nuclei (%): 53%
  Population Hoechst High Intensity Objects (%): 1%
  Population Membrane Permeable-Phenotype (%): 12%
  Population Mitochondria Different-Phenotype (%): 32%
  Population Mitotic Cells (%): 20%
  Population Normal (%): 98%
  Population Pyknosed Nuclei (%): 25%
  Population Tubulin-Different-Phenotype (%): 14%
  Total Cell Count: 154
[2]; [23]
  Population Apoptotic (%): 88%
  Population Fragmented Nuclei (%): 22%
  Population Healthy Nuclei (%): 45%
  Population Hoechst High Intensity Objects (%): 8%
  Population Membrane Permeable-Phenotype (%): 46%
  Population Mitochondria Different-Phenotype (%): 57%
  Population Mitotic Cells (%): 11%
  Population Normal (%): 91%
  Population Pyknosed Nuclei (%): 31%
  Population Tubulin-Different-Phenotype (%): 30%
  Total Cell Count: 62
[3]; 0 h, replicate number 2, timepoint 0 hours
  Growth Rate: 0
[3]; [6]
  Growth Rate: 0
[3]; [7]
  Growth Rate: 1
[3]; [8]
  Growth Rate: 0
[3]; 12 h, replicate number 2, timepoint 12 hours
  Growth Rate: 1
[3]; [9]
  Growth Rate: 0
[3]; [10]
  Growth Rate: 1
[3]; [11]
  Growth Rate: 0
[3]; 24 h, replicate number 2, timepoint 24 hours
  Growth Rate: 1
[4]; [5]
  Growth Rate: 1
[4]; [11]
  Growth Rate: 1
